These results are taken from ChEMBL document CHEMBL1817572, “New, potent, selective, and short-acting peptidic V1a receptor agonists” (J Med Chem, 2011).

Molecules are shown by their SMILES. Bridge positions count the residues as written; N and C are the ends. Square brackets hold non-standard residues; d marks the D form. Peptide text beside a SMILES is read from it. * marks the point of attachment. Ala(2-furyl) = N[C@@H](Cc1ccco1)C(=O)O; Ala(cPent) = N[C@@H](CC1CCCC1)C(=O)O; 2Thi = N[C@@H](Cc1cccs1)C(=O)O; Cha = N[C@@H](CC1CCCCC1)C(=O)O; Orn = NCCC[C@H](N)C(=O)O; Dab = NCC[C@H](N)C(=O)O; X3 = OCCOCCN*

The target of one assay is Vasopressin V2 receptor (Homo sapiens, UniProt P30518). Description: Agonist activity at recombinant human vasopressin V2 receptor expressed in HEK293 cells by luciferase reporter gene assay. The assay is classed as functional, cell-based. On the technique in general: A reporter such as luciferase makes a cellular process visible.
Chain of Vasopressin V2 receptor (P30518 whole entry): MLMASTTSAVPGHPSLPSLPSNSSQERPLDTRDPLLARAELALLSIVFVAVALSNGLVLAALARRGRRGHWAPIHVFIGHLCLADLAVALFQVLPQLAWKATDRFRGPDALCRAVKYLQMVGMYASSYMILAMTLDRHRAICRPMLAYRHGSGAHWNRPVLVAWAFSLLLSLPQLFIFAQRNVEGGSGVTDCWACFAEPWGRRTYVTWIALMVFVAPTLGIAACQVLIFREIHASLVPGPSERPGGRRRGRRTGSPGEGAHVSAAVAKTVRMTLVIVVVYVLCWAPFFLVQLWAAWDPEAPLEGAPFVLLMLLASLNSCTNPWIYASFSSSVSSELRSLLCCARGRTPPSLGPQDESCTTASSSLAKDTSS
For assay [1], the species on record is Homo sapiens. Description: Selectivity ratio of EC50 for human vasopressin V1b receptor to EC50 for human vasopressin V1a receptor.
The target of the next assay is Vasopressin V1a receptor (Homo sapiens, UniProt P37288). Description: Agonist activity at recombinant human vasopressin V1a receptor expressed in HEK293 cells by luciferase reporter gene assay. The format is functional, cell-based. The following applies: read-out: EC50.
Chain of Vasopressin V1a receptor (P37288 whole entry): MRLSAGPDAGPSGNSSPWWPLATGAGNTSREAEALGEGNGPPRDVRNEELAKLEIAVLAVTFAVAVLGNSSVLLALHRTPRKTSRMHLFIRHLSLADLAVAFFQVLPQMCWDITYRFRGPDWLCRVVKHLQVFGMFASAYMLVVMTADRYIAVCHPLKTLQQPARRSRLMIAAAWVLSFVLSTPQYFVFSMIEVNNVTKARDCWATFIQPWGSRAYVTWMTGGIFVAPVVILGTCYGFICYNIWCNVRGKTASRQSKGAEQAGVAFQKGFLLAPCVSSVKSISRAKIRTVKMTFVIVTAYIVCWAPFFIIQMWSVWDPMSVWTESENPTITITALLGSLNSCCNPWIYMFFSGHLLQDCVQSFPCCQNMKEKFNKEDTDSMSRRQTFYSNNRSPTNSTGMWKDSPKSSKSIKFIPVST
In assay [2] the target is Vasopressin V1a/V2 (Homo sapiens) (UniProt P30518+P37288). Description: Selectivity ratio of EC50 for human vasopressin V2 receptor to EC50 for human vasopressin V1a receptor.
Chain of Vasopressin V1a/V2 (Homo sapiens) (P30518 whole entry, looked up): as the sequence (P30518 whole entry) above
Chain of Vasopressin V1a/V2 (Homo sapiens) (P37288 whole entry, looked up): as the sequence (P37288 whole entry) above
A further assay concerns the target T1, Vasopressin V1b receptor (Homo sapiens, UniProt P47901).
T1 sequence (P47901 whole entry): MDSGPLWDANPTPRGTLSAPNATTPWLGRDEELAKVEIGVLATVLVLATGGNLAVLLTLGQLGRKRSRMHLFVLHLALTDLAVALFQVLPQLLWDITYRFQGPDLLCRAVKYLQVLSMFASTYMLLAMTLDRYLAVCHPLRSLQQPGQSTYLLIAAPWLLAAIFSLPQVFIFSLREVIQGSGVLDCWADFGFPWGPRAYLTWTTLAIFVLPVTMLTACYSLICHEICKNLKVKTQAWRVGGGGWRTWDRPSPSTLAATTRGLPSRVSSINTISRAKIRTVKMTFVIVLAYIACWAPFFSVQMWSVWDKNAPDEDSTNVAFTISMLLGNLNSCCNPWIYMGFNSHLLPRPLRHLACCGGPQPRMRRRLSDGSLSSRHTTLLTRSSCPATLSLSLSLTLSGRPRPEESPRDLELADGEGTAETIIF
Briefly: Agonist activity at recombinant human vasopressin V1b receptor expressed in Flp-In-293 cells by luciferase reporter gene assay. The assay is classed as functional, cell-based. The following applies: read-out: EC50. In short, it runs like this:
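Reporter gene assays in HEK293 cells transiently cotransfected with V1a (human or rat) or human V2 receptor vector plus NFAT-luciferase (V1a) or CRE-luciferase (V2) reporter; V1b in Flp-In-293 stably expressing receptor, OT in CHO-K1 stably expressing receptor, both transiently transfected with NFAT-luciferase. Two days post-transfection, peptides added for 5 h at 37 °C, lysis with luciferin, luminescence read.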

In a further assay the target is T2, Oxytocin receptor (Homo sapiens, UniProt P30559).
T2 sequence (P30559 whole entry): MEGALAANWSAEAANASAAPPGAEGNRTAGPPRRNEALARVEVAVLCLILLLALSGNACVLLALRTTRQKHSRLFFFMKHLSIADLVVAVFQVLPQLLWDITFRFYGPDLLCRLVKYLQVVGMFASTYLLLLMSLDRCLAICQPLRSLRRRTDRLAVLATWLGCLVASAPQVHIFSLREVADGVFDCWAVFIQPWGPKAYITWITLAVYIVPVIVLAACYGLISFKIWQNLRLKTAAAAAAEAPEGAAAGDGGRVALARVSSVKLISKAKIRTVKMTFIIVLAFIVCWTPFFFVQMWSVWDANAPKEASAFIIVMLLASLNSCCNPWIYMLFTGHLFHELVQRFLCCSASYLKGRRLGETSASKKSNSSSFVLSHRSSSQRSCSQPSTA
Briefly: Agonist activity at human OT receptor expressed in CHO-K1 cells by luciferase reporter gene assay. The format is functional, cell-based.

For assay [3], the species on record is Homo sapiens. Briefly: Selectivity ratio of EC50 for human oxytocin receptor to EC50 for human vasopressin V1a receptor.

Consider `CC[C@H](C)[C@@H]1NC(=O)[C@H](Cc2ccccc2)NC(=O)[C@@H](N)CSSC[C@@H](C(=O)N2CCC[C@H]2C(=O)N[C@@H](CCCN)C(=O)NCC(N)=O)NC(=O)[C@H](CC(N)=O)NC(=O)[C@H](CC(=O)NCCOCCO)NC1=O` (H-CFID(X3)NCP[Orn]G-NH2; disulfide 1-6), for which the EC50 at Vasopressin V2 receptor (hek293, read-out: EC50) is above 10 µM; at Vasopressin V2 receptor (read-out: pEC50 (converted)) it was above 10 µM; at Vasopressin V1a receptor, 0.0048 µM; on Vasopressin V1b receptor, 0.041 µM; at Oxytocin receptor (cho-k1, read-out: EC50) it was above 10 µM; on Oxytocin receptor (read-out: pEC50 (converted)) it was above 10 µM. Besides, the Ratio EC50 is 8.5 in the assay filed under Homo sapiens [1], above 2000 in assay [2] and above 2000 in the assay listed under Homo sapiens [3].
In the case of `CC[C@H](C)[C@@H]1NC(=O)[C@H](CC2CCCCC2)NC(=O)[C@@H](N)CSSC[C@@H](C(=O)N2CCC[C@H]2C(=O)N[C@@H](CCCN)C(=O)NCC(N)=O)NC(=O)[C@H](CC(N)=O)NC(=O)[C@H](CC(N)=O)NC1=O` (H-C[Cha]INNCP[Orn]G-NH2; disulfide 1-6), the EC50 was above 10 µM on Vasopressin V2 receptor (hek293, read-out: EC50); above 10 µM at Vasopressin V2 receptor (read-out: pEC50 (converted)); 0.0032 µM on Vasopressin V1a receptor; 0.14 µM on Vasopressin V1b receptor; above 10 µM at Oxytocin receptor (cho-k1, read-out: EC50); above 10 µM at Oxytocin receptor (read-out: pEC50 (converted)). Moreover, the Ratio EC50 in the assay listed under Homo sapiens [1] is 43; in assay [2], above 3100; in the assay listed under Homo sapiens [3], above 3100.
Take `CC[C@H](C)[C@@H]1NC(=O)[C@H](Cc2ccco2)NC(=O)[C@@H](N)CSSC[C@@H](C(=O)N2CCC[C@H]2C(=O)N[C@@H](CCCN)C(=O)NCC(N)=O)NC(=O)[C@H](CC(N)=O)NC(=O)[C@H](CC(N)=O)NC1=O` (H-C[Ala(2-furyl)]INNCP[Orn]G-NH2; disulfide 1-6): the EC50 was above 10 µM on Vasopressin V2 receptor (hek293, read-out: EC50); above 10 µM at Vasopressin V2 receptor (read-out: pEC50 (converted)); 0.01 µM at Vasopressin V1a receptor; 0.53 µM on Vasopressin V1b receptor; above 10 µM on Oxytocin receptor (cho-k1, read-out: EC50); above 10 µM on Oxytocin receptor (read-out: pEC50 (converted)). Moreover, the Ratio EC50 in the assay filed under Homo sapiens [1] is 53; in assay [2] it was above 1000; in the assay filed under Homo sapiens [3] it was above 1000.
`CCNC(=O)C[C@@H]1NC(=O)[C@H]([C@@H](C)CC)NC(=O)[C@H](Cc2ccccc2)NC(=O)[C@@H](N)CSSC[C@@H](C(=O)N2CCC[C@H]2C(=O)N[C@@H](CCCN)C(=O)NCC(N)=O)NC(=O)[C@H](CC(N)=O)NC1=O` (H-CFID(NHEt)NCP[Orn]G-NH2; disulfide 1-6): the EC50 at Vasopressin V2 receptor (hek293, read-out: EC50) is above 10 µM; on Vasopressin V2 receptor (read-out: pEC50 (converted)) it was above 10 µM; on Vasopressin V1a receptor, 0.0057 µM; at Vasopressin V1b receptor, 0.03 µM; at Oxytocin receptor (cho-k1, read-out: EC50), above 10 µM; at Oxytocin receptor (read-out: pEC50 (converted)), above 10 µM. Moreover, the Ratio EC50 in the assay filed under Homo sapiens [1] was 5.2; in assay [2] it was above 1700; in the assay listed under Homo sapiens [3] it was above 1700.
Take `CC[C@H](C)[C@@H]1NC(=O)[C@H](Cc2cccs2)NC(=O)[C@@H](N)CSSC[C@@H](C(=O)N2CCC[C@H]2C(=O)N[C@@H](CCCN)C(=O)NCC(N)=O)NC(=O)[C@H](CC(N)=O)NC(=O)[C@H](CC(N)=O)NC1=O` (H-C[2Thi]INNCP[Orn]G-NH2; disulfide 1-6): the EC50 was above 10 µM on Vasopressin V2 receptor (hek293, read-out: EC50); above 10 µM at Vasopressin V2 receptor (read-out: pEC50 (converted)); 0.015 µM on Vasopressin V1a receptor; 0.22 µM on Vasopressin V1b receptor; above 10 µM on Oxytocin receptor (cho-k1, read-out: EC50); above 10 µM on Oxytocin receptor (read-out: pEC50 (converted)). In addition, the figures for the Ratio EC50 (in the assay filed under Homo sapiens [1]; in assay [2]; in the assay listed under Homo sapiens [3]) were 14, above 660 and above 660, respectively.
With `CC[C@H](C)[C@@H]1NC(=O)[C@H](CC2CCCC2)NC(=O)[C@@H](N)CSSC[C@@H](C(=O)N2CCC[C@H]2C(=O)N[C@@H](CCN)C(=O)NCC(N)=O)NC(=O)[C@H](CC(N)=O)NC(=O)[C@H](CC(N)=O)NC1=O` (H-C[Ala(cPent)]INNCP[Dab]G-NH2; disulfide 1-6), the EC50 is above 10 µM at Vasopressin V2 receptor (hek293, read-out: EC50); above 10 µM at Vasopressin V2 receptor (read-out: pEC50 (converted)); 0.011 µM at Vasopressin V1a receptor; 0.076 µM on Vasopressin V1b receptor; above 10 µM at Oxytocin receptor (cho-k1, read-out: EC50); above 10 µM on Oxytocin receptor (read-out: pEC50 (converted)). Moreover, the Ratio EC50 was 6.9 in the assay filed under Homo sapiens [1], above 900 in assay [2] and above 900 in the assay filed under Homo sapiens [3].
